From ChEMBL document CHEMBL1136441, “The design and synthesis of novel orally active inhibitors of AP-1 and NF-kappaB mediated transcriptional activation. SAR of in vitro and in vivo studies” (Bioorg Med Chem Lett, 2003) come the findings set out here.

The nature of assay [1]: Inhibition of AP-1 and NF-kB mediated transcriptional activation in Jurkat T-cells. The class given is functional, cell-based. Particulars: Homo sapiens. The essentials: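 Jurkat T-cell luciferase reporter lines, stably transfected with either an NF-kB site (MHC promoter) fused to a minimal SV-40 promoter, or an AP-1 site (collagenase promoter). Cells at 1×10⁶/mL in medium with 10% serum-plus were plated 18 h ahead. Compound in 0.2% DMSO/H₂O was added for 0.5 h at 37 °C, then PMA plus PHA (1 ug/mL) for 5 h. Lysate luminescence was read; IC50 is 50% of control luciferase.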

The subject of the next assay is Caco-2. The assay is described as follows: Caco-2 permeability coefficient value was determined. On the technique in general: Caco-2 monolayers are a common model of the intestinal barrier.

In general, IC50 refers to the concentration that gives 50% inhibition. Compound `CC1=CC(=O)N(Nc2nc(-c3cccs3)nc3ccc(Cl)cc23)C1=O` yielded an IC50 in assay [1] of 20 nM. On the same count and under the same terms, with `COc1ccc2nc(C(F)(F)F)nc(NN3C(=O)C=C(C)C3=O)c2c1` the figure was 30 nM. As to `COc1cccc2nc(-c3cccs3)nc(NN3C(=O)C=C(C)C3=O)c12` [AS-602868], the Pc in the assay on Caco-2 came out at 14.1 ×10⁻⁶ cm/s. Further, the IC50 in assay [1] amounted to 8 nM. In the case of `COc1cc2nc(-c3cccs3)nc(NN3C(=O)C=C(C)C3=O)c2cc1OC`, the IC50 in assay [1] worked out at 50 nM. In the case of `CC1=CC(=O)N(Nc2nc(C(F)(F)F)nc3cc(N(C)C)ccc23)C1=O`, the Pc in the assay on Caco-2 worked out at 1.68 ×10⁻⁶ cm/s. The same compound returned an IC50 in assay [1] of 20 nM. As to `CC1=CC(=O)N(Nc2nc(-c3cccs3)nc3cccc(C)c23)C1=O`, the IC50 in assay [1] came out at 20 nM. Still for that read-out and setting: with `CC1=CC(=O)N(Nc2nc(-c3cccs3)nc3cc(N4CCOCC4)ccc23)C1=O` the figure was 200 nM; with `CC1=CC(=O)N(Nc2nc(-c3ccccc3)nc3ccccc23)C1=O`, 100 nM.

Turning to `CC1=CC(=O)N(Nc2nc(C(F)(F)F)nc3ccc(S(C)(=O)=O)cc23)C1=O`, inhibition in assay [1] was half-maximal at 9000 nM (IC50). On the same count and under the same terms, with `CC1=CC(=O)N(Nc2nc(C(F)(F)F)nc3ccc([S+](C)[O-])cc23)C1=O` (stereo not drawn) the figure was 1000 nM; with `CC1=CC(=O)N(Nc2nc(-c3cccs3)nc3ccccc23)C1=O`, 60 nM. As for `COc1ccc2nc(-c3cccs3)nc(NN3C(=O)C=C(C)C3=O)c2c1`, in the assay on Caco-2, the Pc was 1.62 ×10⁻⁶ cm/s. In assay [1], this compound registered an IC50 of 3 nM. The matching figures for `COc1cccc2nc(C(F)(F)F)nc(NN3C(=O)C=C(C)C3=O)c12`: 1.49 ×10⁻⁶ cm/s and 10 nM. With `COc1cccc2c(NN3C(=O)C=C(C)C3=O)nc(-c3cccs3)nc12`, in assay [1], the IC50 was found to be 50 nM. With `CC1=CC(=O)N(Nc2nc(-c3cccs3)nc3cc(N(C)C)ccc23)C1=O`, the Pc in the assay with Caco-2 worked out at 1.41 ×10⁻⁶ cm/s. In assay [1], this compound yielded an IC50 of 40 nM. As for `CSc1ccc2nc(C(F)(F)F)nc(NN3C(=O)C=C(C)C3=O)c2c1`, the IC50 in assay [1] is 80 nM. Same read-out and setting: with `CC1=CC(=O)N(Nc2nc(C(F)(F)F)nc3cc(N4CCCCC4)ccc23)C1=O` the figure was 200 nM. Still for that read-out and setting: with `CC1=CC(=O)N(Nc2nc(C(F)(F)F)nc3cccc(C)c23)C1=O` the figure was 400 nM.

Take `CC1=CC(=O)N(Nc2nc(-c3cccs3)nc3cccc(F)c23)C1=O`: half-maximal inhibition in assay [1] (IC50) was put at 50 nM.

The compound `CC1=CC(=O)N(Nc2nc(C(F)(F)F)nc3ccccc23)C1=O` came in with an IC50 in assay [1] of 100 nM.

In assay [1], `COc1ccc2c(NN3C(=O)C=C(C)C3=O)nc(-c3cccs3)nc2c1` had an IC50 of 20 nM. This IC50 lies about 5-fold lower than the previous one. In turn, `COc1cc2c(NN3C(=O)C=C(C)C3=O)nc(-c3cccs3)nc2c(OC)c1OC` had an IC50 in assay [1] of 40 nM. The compound `CC1=CC(=O)N(Nc2nc(C(F)(F)F)nc3ccc(O)cc23)C1=O` yielded an IC50 in assay [1] of 100 nM.
